Experimental data taken from ChEMBL document CHEMBL1156708, “Enamines as novel antibacterials and their structure-activity relationships” (2008).
Converted amounts (≈) assume the structure as drawn.

Key:
Type in all cases: functional
Bacillus subtilis = experiment: Antibacterial activity against Bacillus subtilis ATCC 6633 after 24 hrs by MTT assay; settings: ATCC 6633, 24 h
Outline: (§1)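 Broth microdilution MIC in MH medium; compounds from 50 mg/mL DMSO stock serially diluted in medium in microtitration plates. Inoculum about 10⁵ cfu/mL; incubated at 37 °C for 24 h. MIC read visually, then PBS containing 2 mg MTT/mL added per well; after 12 h further incubation at room temperature, OD read at 550 nm.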

Staphylococcus aureus = experiment: Antibacterial activity against Staphylococcus aureus ATCC 6538 after 24 hrs by MTT assay; settings: ATCC 6538, 24 h; outline: as §1
Escherichia coli = experiment: Antibacterial activity against Escherichia coli ATCC 35218 after 24 hrs by MTT assay; settings: ATCC 35218, 24 h; outline: as §1
Pseudomonas fluorescens = experiment: Antibacterial activity against Pseudomonas fluorescens ATCC 13525 after 24 hrs by MTT assay; settings: ATCC 13525, 24 h; outline: as §1
Aspergillus niger = experiment: Antifungal activity against Aspergillus niger ATCC 16404 after 48 hrs by MTT assay; settings: ATCC 16404, 48 h
Outline: (§2)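 MIC determined by serial dilution in RPMI-1640 medium in microtitration plates, compounds from 50 mg/mL DMSO stock. Fungal suspension about 10⁵ cfu/mL, incubated at 37 °C for 48 h. Visual MIC reading followed by addition of PBS with 2 mg MTT/mL; OD at 550 nm measured after 12 h at room temperature.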

Candida albicans = experiment: Antifungal activity against Candida albicans ATCC 10231 after 48 hrs by MTT assay; settings: ATCC 10231, 48 h; outline: as §2
Trichophyton rubrum = experiment: Antifungal activity against Trichophyton rubrum ATCC 10218 after 48 hrs by MTT assay; settings: ATCC 10218, 48 h; outline: as §2

Structure (SMILES) | MIC (Bacillus subtilis) | MIC (Staphylococcus aureus) | MIC (Escherichia coli) | MIC (Pseudomonas fluorescens) | MIC (Aspergillus niger) | MIC (Candida albicans) | MIC (Trichophyton rubrum)
CC1(C)S[C@@H]2[C@H](NC(=O)Cc3ccccc3)C(=O)N2[C@H]1C(=O)O [PENICILLIN G] | 0.78 µg/mL (≈ 2.33 µM) | 2 µg/mL (≈ 5.98 µM) |  |  |  |  | 
CCOC(=O)/C(=C\Nc1cc(Br)c(O)c(Br)c1)c1ccc(Cl)cc1 | > 50 µg/mL | 33.5 µg/mL (≈ 70.4 µM) | > 50 µg/mL | > 50 µg/mL | > 50 µg/mL | > 50 µg/mL | > 50 µg/mL
CCOC(=O)/C(=C/Nc1cc(Br)c(OCc2ccccc2)c(Br)c1)c1ccc(Cl)cc1 | > 50 µg/mL | 3.4 µg/mL (≈ 6.01 µM) | > 50 µg/mL | 8.5 µg/mL (≈ 15 µM) | > 50 µg/mL | > 50 µg/mL | > 50 µg/mL
CCOC(=O)/C(=C/Nc1ccccc1F)c1ccc(Cl)cc1 | > 50 µg/mL | 41.2 µg/mL (≈ 129 µM) | > 50 µg/mL | > 50 µg/mL | > 50 µg/mL | > 50 µg/mL | > 50 µg/mL
CCOC(=O)/C(=C/N1CCCc2ccccc21)c1ccc(OC)cc1 | > 50 µg/mL | > 50 µg/mL | > 50 µg/mL | 41.5 µg/mL (≈ 123 µM) | > 50 µg/mL | > 50 µg/mL | > 50 µg/mL
CCOC(=O)/C(=C\Nc1ccccc1F)c1ccc(Cl)cc1 | 46.6 µg/mL (≈ 146 µM) | > 50 µg/mL | > 50 µg/mL | 46 µg/mL (≈ 144 µM) | > 50 µg/mL | > 50 µg/mL | > 50 µg/mL
CCOC(=O)/C(=C/Nc1ccc(F)cc1)c1ccc(Cl)cc1 | > 50 µg/mL | 35.6 µg/mL (≈ 111 µM) | > 50 µg/mL | > 50 µg/mL | > 50 µg/mL | > 50 µg/mL | > 50 µg/mL
CCOC(=O)/C(=C/Nc1cc(Br)c(O)c(Br)c1)c1ccc(Cl)cc1 | > 50 µg/mL | 1 µg/mL (≈ 2.1 µM) | > 50 µg/mL | 3.7 µg/mL (≈ 7.78 µM) | > 50 µg/mL | > 50 µg/mL | > 50 µg/mL
CCOC(=O)/C(=C/Nc1ccc(O)cc1)c1ccc(Cl)cc1 | > 50 µg/mL | 0.5 µg/mL (≈ 1.57 µM) | > 50 µg/mL | 1.5 µg/mL (≈ 4.72 µM) | > 50 µg/mL | > 50 µg/mL | > 50 µg/mL
CCOC(=O)/C(=C/Nc1ccc(Br)cc1Br)c1ccc(Cl)cc1 | > 50 µg/mL | 8.2 µg/mL (≈ 17.8 µM) | > 50 µg/mL | 4.5 µg/mL (≈ 9.79 µM) | > 50 µg/mL | > 50 µg/mL | > 50 µg/mL
CCOC(=O)/C(=C/Nc1cc(OC)cc(OC)c1)c1ccc(Cl)cc1 | > 50 µg/mL | 0.9 µg/mL (≈ 2.49 µM) | > 50 µg/mL | 1.6 µg/mL (≈ 4.42 µM) | > 50 µg/mL | > 50 µg/mL | > 50 µg/mL
CCOC(=O)/C(=C\Nc1cc(Br)c(OC)c(Br)c1)c1ccc(Cl)cc1 | 43.3 µg/mL (≈ 88.4 µM) | 47.7 µg/mL (≈ 97.4 µM) | 48.6 µg/mL (≈ 99.3 µM) | 48.1 µg/mL (≈ 98.2 µM) | > 50 µg/mL | > 50 µg/mL | > 50 µg/mL
NC[C@H]1O[C@H](O[C@H]2[C@H](O)[C@@H](O[C@H]3O[C@H](CO)[C@@H](O)[C@H](N)[C@H]3O)[C@H](N)C[C@@H]2N)[C@H](O)[C@@H](O)[C@@H]1O [KANAMYCIN] | 0.39 µg/mL (≈ 0.805 µM) | 1 µg/mL (≈ 2.06 µM) | 3.9 µg/mL (≈ 8.05 µM) | 3.9 µg/mL (≈ 8.05 µM) |  |  | 
CCOC(=O)/C(=C\Nc1ccc(O)cc1)c1ccc(Cl)cc1 | > 50 µg/mL | 44.9 µg/mL (≈ 141 µM) | 38.9 µg/mL (≈ 122 µM) | 13.1 µg/mL (≈ 41.2 µM) | > 50 µg/mL | > 50 µg/mL | > 50 µg/mL
CCOC(=O)/C(=C/Nc1cc(Br)c(OC)c(Br)c1)c1ccc(Cl)cc1 | > 50 µg/mL | 2.2 µg/mL (≈ 4.49 µM) | > 50 µg/mL | 6.1 µg/mL (≈ 12.5 µM) | > 50 µg/mL | > 50 µg/mL | > 50 µg/mL
CC(=O)N1CCN(c2ccc(OCC3COC(Cn4ccnc4)(c4ccc(Cl)cc4Cl)O3)cc2)CC1 (stereo unspecified) [KETOCONAZOLE] |  |  |  |  | 7.8 µg/mL (≈ 14.7 µM) | 3.9 µg/mL (≈ 7.34 µM) | 3.9 µg/mL (≈ 7.34 µM)
CCOC(=O)/C(=C\Nc1ccc(Br)cc1Br)c1ccc(Cl)cc1 | > 50 µg/mL | 32.1 µg/mL (≈ 69.8 µM) | > 50 µg/mL | 23.8 µg/mL (≈ 51.8 µM) | > 50 µg/mL | > 50 µg/mL | > 50 µg/mL
CCOC(=O)/C(=C\Nc1ccc(F)cc1)c1ccc(Cl)cc1 | 49.8 µg/mL (≈ 156 µM) | > 50 µg/mL | 43.4 µg/mL (≈ 136 µM) | > 50 µg/mL | > 50 µg/mL | > 50 µg/mL | > 50 µg/mL
CCOC(=O)/C(=C\Nc1cc(F)cc(F)c1)c1ccc(Cl)cc1 | > 50 µg/mL | > 50 µg/mL | > 50 µg/mL | > 50 µg/mL | > 50 µg/mL | > 50 µg/mL | > 50 µg/mL
CCOC(=O)/C(=C\Nc1ccc(F)cc1F)c1ccc(Cl)cc1 | > 50 µg/mL | > 50 µg/mL | 47.3 µg/mL (≈ 140 µM) | > 50 µg/mL | > 50 µg/mL | > 50 µg/mL | > 50 µg/mL
CCOC(=O)/C(=C/Nc1cc(F)cc(F)c1)c1ccc(Cl)cc1 | 48.2 µg/mL (≈ 143 µM) | 1.9 µg/mL (≈ 5.63 µM) | 13.5 µg/mL (≈ 40 µM) | 31.5 µg/mL (≈ 93.3 µM) | > 50 µg/mL | > 50 µg/mL | > 50 µg/mL
CCOC(=O)/C(=C\Nc1cc(Cl)cc(Cl)c1)c1ccc(Cl)cc1 | > 50 µg/mL | > 50 µg/mL | > 50 µg/mL | > 50 µg/mL | > 50 µg/mL | > 50 µg/mL | > 50 µg/mL
CCOC(=O)/C(=C\Nc1ccc(Cl)cc1Cl)c1ccc(Cl)cc1 | > 50 µg/mL | > 50 µg/mL | > 50 µg/mL | > 50 µg/mL | > 50 µg/mL | > 50 µg/mL | > 50 µg/mL
CCOC(=O)/C(=C\Nc1cc(Br)c(OCc2ccccc2)c(Br)c1)c1ccc(Cl)cc1 | > 50 µg/mL | > 50 µg/mL | > 50 µg/mL | > 50 µg/mL | > 50 µg/mL | > 50 µg/mL | > 50 µg/mL
CCOC(=O)/C(=C/Nc1ccc(F)cc1F)c1ccc(Cl)cc1 | > 50 µg/mL | 40.9 µg/mL (≈ 121 µM) | 48 µg/mL (≈ 142 µM) | > 50 µg/mL | > 50 µg/mL | > 50 µg/mL | > 50 µg/mL
CCOC(=O)/C(=C/Nc1cc(Cl)cc(Cl)c1)c1ccc(Cl)cc1 | > 50 µg/mL | 1.1 µg/mL (≈ 2.97 µM) | > 50 µg/mL | 25.7 µg/mL (≈ 69.3 µM) | > 50 µg/mL | > 50 µg/mL | > 50 µg/mL
CCOC(=O)/C(=C\Nc1cc(OC)cc(OC)c1)c1ccc(Cl)cc1 | > 50 µg/mL | > 50 µg/mL | > 50 µg/mL | 36.3 µg/mL (≈ 100 µM) | > 50 µg/mL | > 50 µg/mL | > 50 µg/mL
CCOC(=O)/C(=C/N1CCCc2ccccc21)c1ccc(Cl)cc1 | > 50 µg/mL | > 50 µg/mL | > 50 µg/mL | 38.5 µg/mL (≈ 113 µM) | > 50 µg/mL | > 50 µg/mL | > 50 µg/mL
CCOC(=O)/C(=C/Nc1ccc(Cl)cc1Cl)c1ccc(Cl)cc1 | > 50 µg/mL | 12.3 µg/mL (≈ 33.2 µM) | > 50 µg/mL | 7.1 µg/mL (≈ 19.2 µM) | > 50 µg/mL | > 50 µg/mL | > 50 µg/mL
